# Assay results reported in ChEMBL document CHEMBL3393047, “Pyridine and pyridinone-based factor XIa inhibitors” (Bioorg Med Chem Lett, 2015).
# Experiments:
# Coagulation factor XI = Coagulation factor XI (Homo sapiens, UniProt P03951); experiment: Inhibition of human coagulation factor 11a after 10 to 120 mins
# Plasma = experiment: Anticoagulant activity in human plasma assessed as concentration required to double the activated partial thromboplastin time; format: functional
# Summary of the method: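 In vitro clotting assay run in human plasma; activity read out as the activated partial thromboplastin time, and the value reported as EC2x, the concentration that doubles aPTT.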
# Coagulation factor VII = biological target: T1, Coagulation factor VII (Homo sapiens, UniProt P08709); experiment: Inhibition of human coagulation factor 7a
# T1 sequence (P08709 whole entry): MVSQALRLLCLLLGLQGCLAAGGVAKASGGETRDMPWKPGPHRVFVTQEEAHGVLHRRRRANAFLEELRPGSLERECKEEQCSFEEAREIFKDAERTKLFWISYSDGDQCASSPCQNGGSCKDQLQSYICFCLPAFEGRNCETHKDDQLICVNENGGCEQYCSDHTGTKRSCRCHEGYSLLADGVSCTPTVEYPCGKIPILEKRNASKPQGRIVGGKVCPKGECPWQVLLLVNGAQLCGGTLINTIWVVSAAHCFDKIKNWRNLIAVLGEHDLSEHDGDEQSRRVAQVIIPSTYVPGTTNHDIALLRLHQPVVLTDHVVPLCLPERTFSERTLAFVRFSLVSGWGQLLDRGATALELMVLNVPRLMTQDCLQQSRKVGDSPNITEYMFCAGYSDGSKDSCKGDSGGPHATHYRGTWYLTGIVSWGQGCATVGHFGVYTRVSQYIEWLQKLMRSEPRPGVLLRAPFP
# Summary of the method: (§1)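 Ki determined against purified human enzymes (selectivity panel of serine proteases).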
# Coagulation factor IX = Coagulation factor IX (Homo sapiens, UniProt P00740); experiment: Inhibition of human coagulation factor 9a; summary of the method: as §1
# Coagulation factor X = Coagulation factor X (Homo sapiens, UniProt P00742); experiment: Inhibition of human coagulation factor 10a; summary of the method: as §1
# Prothrombin = Prothrombin (Homo sapiens, UniProt P00734); experiment: Inhibition of human thrombin; summary of the method: as §1
# Trypsin = Trypsin (Homo sapiens, UniProt P07477+P07478+P35030); experiment: Inhibition of human trypsin; format: protein assay; summary of the method: as §1
# Plasma kallikrein = Plasma kallikrein (Homo sapiens, UniProt P03952); experiment: Inhibition of human plasma kallikrein; summary of the method: as §1
# [1] = biological target: Vitamin K-dependent protein C (Homo sapiens, UniProt P04070); experiment: Inhibition of human activated protein C; summary of the method: as §1
# Plasminogen = Plasminogen (Homo sapiens, UniProt P00747); experiment: Inhibition of human plasmin; summary of the method: as §1
# [2] = biological target: Tissue-type plasminogen activator (Homo sapiens, UniProt P00750); experiment: Inhibition of human TPA; summary of the method: as §1
# [3] = biological target: Urokinase-type plasminogen activator (Homo sapiens, UniProt P00749); experiment: Inhibition of human urokinase; summary of the method: as §1
# [4] = Inhibition of human chymotrypsin; summary of the method: as §1
# Sequence of Coagulation factor XI (P03951 19-387 limits assumed): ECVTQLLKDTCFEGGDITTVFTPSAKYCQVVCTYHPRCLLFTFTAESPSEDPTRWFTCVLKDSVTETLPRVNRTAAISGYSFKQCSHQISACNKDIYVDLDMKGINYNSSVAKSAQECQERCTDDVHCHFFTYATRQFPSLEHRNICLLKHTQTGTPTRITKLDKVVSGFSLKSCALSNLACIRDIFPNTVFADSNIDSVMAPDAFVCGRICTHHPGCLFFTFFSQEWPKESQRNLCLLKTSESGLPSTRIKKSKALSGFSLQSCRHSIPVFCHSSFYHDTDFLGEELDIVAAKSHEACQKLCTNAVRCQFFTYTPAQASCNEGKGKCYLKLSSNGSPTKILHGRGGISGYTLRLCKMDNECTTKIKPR
# Sequence of Coagulation factor XI (P03951 388-625 limits assumed): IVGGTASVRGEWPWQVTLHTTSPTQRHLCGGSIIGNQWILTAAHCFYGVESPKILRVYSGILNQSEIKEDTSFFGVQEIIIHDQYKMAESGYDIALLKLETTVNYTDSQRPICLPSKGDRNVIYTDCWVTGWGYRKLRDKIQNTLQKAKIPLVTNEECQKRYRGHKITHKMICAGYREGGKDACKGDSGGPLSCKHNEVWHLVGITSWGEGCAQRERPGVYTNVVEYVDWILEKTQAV
# Sequence of Coagulation factor X (P00742 41-179 limits assumed): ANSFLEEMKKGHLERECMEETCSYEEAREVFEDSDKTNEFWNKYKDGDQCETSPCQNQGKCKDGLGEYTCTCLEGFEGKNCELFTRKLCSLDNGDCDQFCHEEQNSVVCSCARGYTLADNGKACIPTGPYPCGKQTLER
# Sequence of Coagulation factor X (P00742 235-488 limits assumed): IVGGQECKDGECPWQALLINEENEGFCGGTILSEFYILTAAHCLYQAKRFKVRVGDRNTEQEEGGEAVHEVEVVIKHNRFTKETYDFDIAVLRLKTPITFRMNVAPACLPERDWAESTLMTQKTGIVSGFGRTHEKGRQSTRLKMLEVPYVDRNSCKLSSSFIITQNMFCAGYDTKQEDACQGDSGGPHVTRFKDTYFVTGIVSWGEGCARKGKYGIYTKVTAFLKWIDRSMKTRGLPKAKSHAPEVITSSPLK
# Sequence of Vitamin K-dependent protein C (P04070 43-197 limits assumed): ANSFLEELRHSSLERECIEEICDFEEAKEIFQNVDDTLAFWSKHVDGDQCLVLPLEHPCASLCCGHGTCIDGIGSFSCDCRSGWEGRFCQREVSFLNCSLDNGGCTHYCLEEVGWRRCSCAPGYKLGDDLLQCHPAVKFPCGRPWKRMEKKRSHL
# Sequence of Vitamin K-dependent protein C (P04070 212-461 limits assumed): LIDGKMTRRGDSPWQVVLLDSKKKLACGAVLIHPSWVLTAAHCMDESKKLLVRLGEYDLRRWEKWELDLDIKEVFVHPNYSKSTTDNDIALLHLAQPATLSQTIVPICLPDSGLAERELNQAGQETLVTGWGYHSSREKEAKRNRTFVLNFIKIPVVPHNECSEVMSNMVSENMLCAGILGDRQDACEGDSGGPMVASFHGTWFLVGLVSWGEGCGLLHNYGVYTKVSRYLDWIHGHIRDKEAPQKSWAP
# Sequence of Tissue-type plasminogen activator (P00750 whole entry): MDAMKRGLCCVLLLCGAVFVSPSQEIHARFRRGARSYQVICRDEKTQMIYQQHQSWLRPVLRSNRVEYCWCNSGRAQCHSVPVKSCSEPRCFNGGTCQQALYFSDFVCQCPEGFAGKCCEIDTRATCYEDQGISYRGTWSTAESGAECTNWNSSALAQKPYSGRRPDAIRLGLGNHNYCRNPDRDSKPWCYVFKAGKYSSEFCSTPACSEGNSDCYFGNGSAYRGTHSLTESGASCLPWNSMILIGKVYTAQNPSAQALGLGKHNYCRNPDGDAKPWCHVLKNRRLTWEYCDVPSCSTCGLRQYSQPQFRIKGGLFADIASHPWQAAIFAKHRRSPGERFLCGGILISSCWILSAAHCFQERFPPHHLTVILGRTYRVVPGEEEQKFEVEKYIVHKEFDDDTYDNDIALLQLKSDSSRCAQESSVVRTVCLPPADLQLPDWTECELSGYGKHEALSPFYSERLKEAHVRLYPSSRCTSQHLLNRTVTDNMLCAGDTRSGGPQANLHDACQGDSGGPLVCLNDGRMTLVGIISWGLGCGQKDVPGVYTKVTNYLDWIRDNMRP
# Sequence of Plasminogen (P00747 97-580 limits assumed): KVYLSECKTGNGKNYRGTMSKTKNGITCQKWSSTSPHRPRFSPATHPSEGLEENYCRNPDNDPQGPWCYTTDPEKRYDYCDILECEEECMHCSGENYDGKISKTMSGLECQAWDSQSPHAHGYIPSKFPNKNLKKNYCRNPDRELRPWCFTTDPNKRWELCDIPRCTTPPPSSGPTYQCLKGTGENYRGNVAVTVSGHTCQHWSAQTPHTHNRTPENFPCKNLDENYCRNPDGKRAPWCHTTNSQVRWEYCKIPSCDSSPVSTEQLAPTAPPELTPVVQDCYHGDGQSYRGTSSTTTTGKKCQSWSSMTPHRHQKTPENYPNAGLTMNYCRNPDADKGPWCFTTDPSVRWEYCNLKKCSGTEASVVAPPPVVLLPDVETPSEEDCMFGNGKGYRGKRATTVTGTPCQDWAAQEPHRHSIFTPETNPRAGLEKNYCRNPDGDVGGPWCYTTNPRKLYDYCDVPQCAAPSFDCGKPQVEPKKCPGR
# Sequence of Plasminogen (P00747 581-810 limits assumed): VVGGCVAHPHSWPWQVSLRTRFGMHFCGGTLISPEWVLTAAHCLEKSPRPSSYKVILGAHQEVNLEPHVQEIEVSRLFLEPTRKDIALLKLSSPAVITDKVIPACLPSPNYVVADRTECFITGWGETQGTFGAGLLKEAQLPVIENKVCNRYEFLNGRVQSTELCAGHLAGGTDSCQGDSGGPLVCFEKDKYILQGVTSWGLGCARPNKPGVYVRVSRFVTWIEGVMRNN
# Sequence of Plasma kallikrein (P03952 20-390 limits assumed): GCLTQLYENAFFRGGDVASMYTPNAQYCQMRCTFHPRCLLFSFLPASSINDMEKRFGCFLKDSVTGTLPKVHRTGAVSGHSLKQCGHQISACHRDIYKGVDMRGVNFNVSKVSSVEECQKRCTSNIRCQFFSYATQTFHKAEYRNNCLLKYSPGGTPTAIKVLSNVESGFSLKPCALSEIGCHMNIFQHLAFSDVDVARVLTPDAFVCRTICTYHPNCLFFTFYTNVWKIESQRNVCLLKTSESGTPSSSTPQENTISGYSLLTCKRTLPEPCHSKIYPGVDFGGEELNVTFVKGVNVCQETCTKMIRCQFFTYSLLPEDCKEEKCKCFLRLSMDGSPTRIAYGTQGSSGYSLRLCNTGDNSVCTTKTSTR
# Sequence of Plasma kallikrein (P03952 391-638 limits assumed): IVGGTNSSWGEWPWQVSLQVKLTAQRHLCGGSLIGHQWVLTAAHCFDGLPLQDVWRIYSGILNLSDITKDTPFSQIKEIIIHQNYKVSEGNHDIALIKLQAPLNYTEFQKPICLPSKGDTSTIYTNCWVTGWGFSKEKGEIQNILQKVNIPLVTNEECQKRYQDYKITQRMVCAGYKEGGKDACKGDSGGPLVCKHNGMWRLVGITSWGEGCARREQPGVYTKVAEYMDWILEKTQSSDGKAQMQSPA
# Sequence of Coagulation factor IX (P00740 47-191 limits assumed): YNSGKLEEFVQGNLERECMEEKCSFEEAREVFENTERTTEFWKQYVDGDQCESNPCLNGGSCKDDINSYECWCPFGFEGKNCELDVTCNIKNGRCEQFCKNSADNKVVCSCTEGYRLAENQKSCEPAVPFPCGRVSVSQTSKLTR
# Sequence of Coagulation factor IX (P00740 227-461 limits assumed): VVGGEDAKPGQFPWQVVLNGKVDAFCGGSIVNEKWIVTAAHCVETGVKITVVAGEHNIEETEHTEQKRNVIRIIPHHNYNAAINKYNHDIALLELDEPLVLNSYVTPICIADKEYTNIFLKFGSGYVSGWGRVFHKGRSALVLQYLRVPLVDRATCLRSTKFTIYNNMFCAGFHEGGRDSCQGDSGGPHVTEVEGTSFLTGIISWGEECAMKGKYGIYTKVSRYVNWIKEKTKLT
Structure (SMILES),Ki (Coagulation factor XI) [µM],also measured
NC[C@H]1CC[C@H](C(=O)N[C@H](Cc2ccccc2)c2cccc(-c3ccc4c(N)n[nH]c4c3)c2)CC1,6.16,
Cn1c(C(Cc2ccccc2)NC(=O)[C@H]2CC[C@H](CN)CC2)cc(-c2ccccc2)cc1=O (mixture of isomers),0.479,
NC[C@H]1CC[C@H](C(=O)N[C@@H](Cc2ccccc2)c2nc(-c3ccccc3)c(Cl)[nH]2)CC1,0.012,
NC[C@H]1CC[C@H](C(=O)N[C@@H](Cc2ccccc2)c2nccc(-c3ccccc3)n2)CC1,11.4,
NC[C@H]1CC[C@H](C(=O)N[C@@H](Cc2ccccc2)c2nc(-c3ccc4c(N)n[nH]c4c3)c[nH]2)CC1,0.0032,2aPTT (Plasma): 3 µM
NC[C@H]1CC[C@H](C(=O)N[C@H](Cc2ccccc2)c2cc(-c3ccc4c(N)n[nH]c4c3)ccn2)CC1,1.07,
NC[C@H]1CC[C@H](C(=O)NC(Cc2ccccc2)c2cc(-c3ccc4c(N)n[nH]c4c3)cc(=O)[nH]2)CC1 (mixture of isomers),0.0037,2aPTT (Plasma): 2.5 µM
NC[C@H]1CC[C@H](C(=O)NC(Cc2ccccc2)c2cncc(-c3ccccc3)c2)CC1 (mixture of isomers),0.33,
CNc1cc(-c2ccccc2)cc(C(Cc2ccccc2)NC(=O)[C@H]2CC[C@H](CN)CC2)n1 (mixture of isomers),0.86,
NC[C@H]1CC[C@H](C(=O)NC(Cc2ccccc2)c2cc(-c3ccccc3)c[n+]([O-])c2)CC1 (mixture of isomers),1.06,
NC[C@H]1CC[C@H](C(=O)N[C@@H](Cc2ccccc2)c2cccc(-c3ccc4c(N)n[nH]c4c3)c2)CC1,0.021,2aPTT (Plasma): 37 µM
NC[C@H]1CC[C@H](C(=O)NC(Cc2ccccc2)c2cc(-c3ccccc3)cc(O)n2)CC1 (mixture of isomers),0.113,
NC[C@H]1CC[C@H](C(=O)NC(Cc2ccccc2)c2ccnc(-c3ccccc3)c2)CC1 (mixture of isomers),0.32,
NC[C@H]1CC[C@H](C(=O)NC(Cc2ccccc2)c2cc(-c3ccccc3)cc[n+]2[O-])CC1 (mixture of isomers),1.69,
NC[C@H]1CC[C@H](C(=O)NC(Cc2ccccc2)c2cc[n+]([O-])c(-c3ccccc3)c2)CC1 (mixture of isomers),2.53,
NC[C@H]1CC[C@H](C(=O)NC(Cc2ccccc2)c2cccc(-c3ccccc3)n2)CC1 (mixture of isomers),30.2,
NC[C@H]1CC[C@H](C(=O)N[C@@H](Cc2ccccc2)c2cc(-c3ccc4c(N)n[nH]c4c3)ccn2)CC1,0.0084,2aPTT (Plasma): 4.5 µM; Ki (Coagulation factor VII): > 10.9 µM; Ki (Coagulation factor IX): > 34.9 µM; Ki (Coagulation factor X): > 9 µM; Ki (Prothrombin): > 12.6 µM; Ki (Trypsin): 0.064 µM; Ki (Plasma kallikrein): 0.024 µM; Ki [1]: > 21.4 µM; Ki (Plasminogen): > 22.1 µM; Ki [2]: > 21.9 µM; Ki [3]: > 14.1 µM; Ki [4]: > 20.8 µM
NC[C@H]1CC[C@H](C(=O)NC(Cc2ccccc2)c2cc(-c3ccccc3)ccn2)CC1 (mixture of isomers),0.377,
NC[C@H]1CC[C@H](C(=O)NC(Cc2ccccc2)c2cc(-c3ccccc3)cc(Cl)n2)CC1 (mixture of isomers),0.206,
NC[C@H]1CC[C@H](C(=O)NC(Cc2ccccc2)c2cc(-c3ccccc3)ncn2)CC1 (mixture of isomers),0.331,
NC[C@H]1CC[C@H](C(=O)NC(Cc2ccccc2)c2cccc(-c3ccccc3)c2)CC1 (mixture of isomers),0.936,
NC[C@H]1CC[C@H](C(=O)NC(Cc2ccccc2)c2cc(-c3ccc4c(N)n[nH]c4c3)ccn2)CC1 (mixture of isomers),0.013,2aPTT (Plasma): 6 µM
NC[C@H]1CC[C@H](C(=O)NC(Cc2ccccc2)c2cc(-c3ccccc3)cc(N)n2)CC1 (mixture of isomers),0.227,
NC[C@H]1CC[C@H](C(=O)NC(Cc2ccccc2)c2cc(-c3ccccc3)c(F)cn2)CC1 (mixture of isomers),0.433,
COc1cc(-c2ccccc2)cc(C(Cc2ccccc2)NC(=O)[C@H]2CC[C@H](CN)CC2)n1 (mixture of isomers),0.949,
NC[C@H]1CC[C@H](C(=O)NC(Cc2ccccc2)c2cccc(-c3ccc4c(N)n[nH]c4c3)c2)CC1 (mixture of isomers),0.042,2aPTT (Plasma): >40 µM
